A selection: hits, their analogues and other compounds. The true share with any hit is near 4.1%.
MC4R ag barr: activates human MC4R beta-arrestin recruitment | U2OS MC4R beta-arrestin complementation, luminescence; percent of melanotan II response, DMSO zero | activation, % at 8.9 µM | P32245 | 360,000 tested, 0.98% active | AID 540308;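 active means activation above a per-plate cutoff, the mean activation of sample wells on that plate plus 3 SD, cut at about 8% in these data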
Target sequence (P32245 whole entry, looked up): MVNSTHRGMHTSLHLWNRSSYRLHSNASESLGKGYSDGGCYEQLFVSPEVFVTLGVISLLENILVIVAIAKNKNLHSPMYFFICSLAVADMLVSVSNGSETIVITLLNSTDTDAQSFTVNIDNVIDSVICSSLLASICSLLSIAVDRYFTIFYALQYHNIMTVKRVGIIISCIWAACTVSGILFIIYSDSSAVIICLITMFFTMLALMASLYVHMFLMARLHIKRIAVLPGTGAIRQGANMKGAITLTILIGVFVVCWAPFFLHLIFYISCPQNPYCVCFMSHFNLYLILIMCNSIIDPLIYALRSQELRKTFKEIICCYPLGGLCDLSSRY
ATG4B inhibitor: inhibitors of human ATG4B cysteine protease; ATG4B cleavage of LC3-PLA2, NBD-HPC fluorescence, 1 h; inhibition, % at 8.33 µM; 340,000 tested, 0.51% active; in the data active means inhibition above about 40%
MC4R antag cAMP: blocks human MC4R cAMP signaling. inhibition, % at 6.5 µM. 360,000 tested, 0.48% active. P32245. MC4R-expressing cells, MTII-stimulated cAMP, LANCE TR-FRET;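 active means inhibition above its plate's cutoff, the mean of tested wells on that plate plus 3 SD, cut at about 29% in these data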;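 further: 0% = Melanotan II alone and 100% = Melanotan II plus saturating MCL0020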
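Assay system: U2OS-MC4R stable cell line; Also added: Melanotan II; Technique: Eu-cAMP/anti-cAMP TR-FRET, emission 671 nm; Times: 30-min compound, 1-h challenge, 1-h detection, room temperature.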
MPTP inh: blocks calcium-induced mitochondrial swelling | 360,000 tested, 1.4% active | isolated mouse mitochondria, Ca2+ swelling absorbance, 30 min | inhibition, % at 10 µM;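 active means inhibition of 50% or more, scaled per plate between neutral and stimulator controls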;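 further: 0% = DMSO wells given calcium and 100% = 1 mM EGTA wells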
SMARCA2 activ: SMARCA2 function activation, primary screen; MG213 cells, MMTV-luciferase reporter, dexamethasone, overnight; 370,000 tested, 1% active; activation, % at 9.1 µM; in the data active means activation above about 7.8%;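 further: 0% = vehicle wells and 100% = reference activator wells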
Rh123 counter: Rhodamine 123 counter-screen of mitochondrial pore hits | 5,000 tested, 78% active | shares compounds with MPTP inh | isolated mitochondria, membrane potential, Rhodamine 123 fluorescence | inhibition, % at 10 µM; in the data active means inhibition above about 22%;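 further: 0% = DMSO vehicle and 100% = positive control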
MPTP swell DR: MPTP inhibition, dose response swelling confirmation | shares compounds with MPTP inh | isolated mitochondria swelling, absorbance | IC50, µM | AID 651561 | 780 tested, 58% active; in the data active means IC50 below about 20 µM
MPTP cs DR: counter-screen for mitochondrial permeability transition pore inhibitors, dose response; isolated mitochondria counterscreen, fluorescence read-out; shares compounds with MPTP inh; IC50, µM; 780 tested, 49% active; in the data active means IC50 below about 80 µM
* hit, by the source's call; . = not tested or not shown.

SMILES | MC4R ag barr | ATG4B inhibitor | MC4R antag cAMP | MPTP inh | SMARCA2 activ | Rh123 counter | others
Cc1ccc(NC(=O)c2ccc(CS(=O)(=O)Cc3ccccc3C)o2)cc1C | . | . | . | . | -3.9 | .
C[C@H]1CN([C@@H](C)CO)C(=O)CCCn2nncc2CO[C@@H]1CN(C)Cc1ccc(C(F)(F)F)cc1 | -1.5 | . | 17.0 | 0.6 | 0.3 | .
CCc1ccc(NC(=O)C2(c3ccccc3)CC2(Cl)Cl)cc1 (centres undefined) | 2.5 | 2.6 | 3.9 | 53.4* | -4.2 | 71.8*
COCCOC(=O)c1c(NC(=O)CN2CCc3ccccc32)sc(C(N)=O)c1C | -0.5 | -7.4 | 4.7 | 2.0 | -5.1 | .
Cn1ccnc1SCc1cc(=O)[nH]c2ccccc12 | -0.5 | -3.2 | -9.1 | 87.0* | -1.8 | 87.2*
Cc1ccc(OCC(=O)NN2C(=O)c3ccccc3C2=O)cc1 | -1.2 | -11.2 | -0.6 | -2.5 | 5.2 | .
FC(F)(F)Oc1ccc(NC(=S)Nc2ccc(OC(F)(F)F)cc2)cc1 | 2.4 | -9.3 | 8.8 | 95.0* | -1.9 | 71.0*
O=S(=O)(c1ccc(Cl)cc1)N1CCN(c2ncnc3sccc23)CC1 | -1.6 | -7.1 | -0.7 | 70.1* | -4.6 | 94.3*
Cc1cnc(C(=O)N2CCCC(C(=O)c3ccc(C(C)(C)C)cc3)C2)cn1 (centres undefined) | -2.8 | 5.8 | 6.6 | 0.8 | 0.7 | .
O=C(Nc1cccc(Cl)c1)NC1CC2CCC1C2 (centres undefined) | 0.8 | -1.8 | -7.8 | 55.2* | 1.1 | 84.5*
C[C@H](CO)N1C[C@H](C)[C@@H](CN(C)S(=O)(=O)c2ccc(F)cc2)Oc2cc(Br)ccc2S1(=O)=O | . | . | . | . | 3.5 | .
COc1cccc(NC(=O)Nc2cc(Cl)ccc2C)c1 | 1.4 | -8.0 | 7.7 | 91.9* | 3.7 | 82.3*
CCOC(=O)COc1ccc(S(=O)(=O)NCc2ccncc2)cc1 | 0.1 | -4.4 | 17.8 | 88.5* | -5.1 | 85.6*
Cc1nn(C)c(C)c1CN(C)S(=O)(=O)c1ccc2ccccc2c1 | 0.8 | -6.4 | 0.1 | 109.5* | -6.3 | 102.1*
Cc1cc(N=NC(=O)c2ccccc2O)c2ccccc2c1O | -2.2 | -11.3 | 2.4 | 73.7* | 1.1 | 90.7*
C#CCNC(=O)C[C@H]1C[C@@]2(C(=O)OC)C(=C[C@H](C(C)C)O[C@@H]2C2CC2)N(CCCCCCCC)C1=O | . | . | . | . | -2.0 | .
c1csc(CCNc2ncnc3sc4c(c23)CCC4)c1 | 0.3 | 30.2 | 9.1 | 102.4* | -4.1 | 102.1*
CCOC(=O)[C@]12CCCC=C1N(Cc1ccccc1)C(=O)[C@H](CC(=O)NCCc1ccccc1OC)C2 | . | . | . | 0.1 | -4.2 | .
O=C1OCCC1Sc1nc2ccccc2c(=O)n1Cc1ccccc1 (centres undefined) | 1.9 | -4.0 | 4.7 | -2.6 | -1.8 | .
O=C(NC(NC(=S)Nc1c(Cl)cccc1Cl)C(Cl)(Cl)Cl)OCc1ccccc1 (centres undefined) | -1.0 | 29.3 | -5.1 | 100.3* | -2.9 | 67.2*
CCCc1nc(SCC(=O)NC2CCCC2)c2ccccc2n1 | -1.8 | 0.5 | 8.1 | 1.1 | -3.0 | .
COC(=O)[C@]12C[C@H](CC(=O)NCCCCc3ccccc3)C(=O)N(CCC3=CCCCC3)C1=C[C@H](COCc1ccccc1)O[C@@H]2C | . | . | . | . | -4.1 | .
O=C(CCCCCN1C(=O)C2C3C=CC(C3)C2C1=O)Nc1ccc2ncccc2c1 (centres undefined) | . | . | . | . | 0.1 | .
COc1cc(NC(=O)c2ccccc2)c(C)cc1NC(=O)CSc1nnc(-c2ccccc2F)n1-c1ccc(C)cc1 | . | . | . | . | -4.5 | .
COC(=O)[C@]12C[C@H](CC(=O)NCCc3ccccc3OC)C(=O)N(CCC3=CCCCC3)C1=C[C@H](COCc1ccccc1)O[C@@H]2C | . | . | . | . | -4.2 | .
O=C(CSc1ccc(Cl)cc1)NC(=O)c1ccccc1 | 0.3 | 0.5 | 2.5 | 0.1 | -2.8 | .
O=C(NCCN1CCN(Cc2ccccc2)CC1)Nc1cc(Cl)cc(Cl)c1 | 7.4 | -6.0 | 2.9 | 85.1* | -5.7 | 95.8*
Cc1ccc(Cl)cc1NC(=S)NCc1cccn1C | -2.7 | -6.8 | -3.5 | 64.2* | -3.3 | 47.2*

Screening data deposited in PubChem BioAssay by several laboratories.
